Active and inactive are the calls of the source. No cut-off for these calls is given here.
Columns and labels:
[1] = test system: Bromus diandrus var. rigidus; assay: Resistance index, ratio of LD50 for ALS-inhibiting herbicide-resistant two-leaf stage Bromus diandrus var. rigidus biotype R1 to ALS-inhibiting herbicide-susceptible two-leaf stage Bromus diandrus var. rigidus; format: functional
In short: (§1)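 Seedlings germinated on 1% water agar (7–10 days, ambient) were sprayed at the 2–3-leaf stage with a sulfonylurea at 1.875–240 g ha−1, with no malathion. Percent survival was scored with three replicate treatments. LD50 came from non-linear regression, and R/S is the ratio of resistant to susceptible LD50.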

[2] = test system: Bromus diandrus var. rigidus; assay: Herbicidal activity against ALS-inhibiting herbicide-resistant two-leaf stage Bromus diandrus var. rigidus biotype R4 seedlings exposed to compound spraying measured 28 days after compound spraying; format: functional; in short: as §1
[3] = test system: Bromus diandrus var. rigidus; assay: Resistance index, ratio of LD50 for ALS-inhibiting herbicide-resistant two-leaf stage Bromus diandrus var. rigidus biotype R5 to ALS-inhibiting herbicide-susceptible two-leaf stage Bromus diandrus var. rigidus; format: functional; in short: as §1
[4] = test system: Bromus diandrus var. rigidus; assay: Resistance index, ratio of LD50 for ALS-inhibiting herbicide-resistant two-leaf stage Bromus diandrus var. rigidus biotype R4 to ALS-inhibiting herbicide-susceptible two-leaf stage Bromus diandrus var. rigidus; format: functional; in short: as §1
[5] = test system: Bromus diandrus var. rigidus; assay: Herbicidal activity against ALS-inhibiting herbicide-resistant two-leaf stage Bromus diandrus var. rigidus biotype R6 seedlings exposed to compound spraying measured 28 days after compound spraying; format: functional; in short: as §1
[6] = test system: Bromus diandrus var. rigidus; assay: Herbicidal activity against ALS-inhibiting herbicide-resistant two-leaf stage Bromus diandrus var. rigidus biotype R1 seedlings exposed to compound spraying measured 28 days after compound spraying; format: functional; in short: as §1
[7] = test system: Bromus diandrus var. rigidus; assay: Resistance index, ratio of LD50 for ALS-inhibiting herbicide-resistant two-leaf stage Bromus diandrus var. rigidus biotype R6 to ALS-inhibiting herbicide-susceptible two-leaf stage Bromus diandrus var. rigidus; format: functional; in short: as §1
[8] = test system: Bromus diandrus var. rigidus; assay: Herbicidal activity against ALS-inhibiting herbicide-resistant two-leaf stage Bromus diandrus var. rigidus biotype R2 seedlings exposed to compound spraying measured 28 days after compound spraying; format: functional; in short: as §1
[9] = test system: Bromus diandrus var. rigidus; assay: Herbicidal activity against ALS-inhibiting herbicide-resistant two-leaf stage Bromus diandrus var. rigidus biotype R3 seedlings exposed to compound spraying measured 28 days after compound spraying; format: functional; in short: as §1
[10] = test system: Bromus diandrus var. rigidus; assay: Herbicidal activity against ALS-inhibiting herbicide-susceptible two-leaf stage Bromus diandrus var. rigidus seedlings exposed to compound spraying measured 28 days after compound spraying; format: functional; in short: as §1
[11] = test system: Bromus diandrus var. rigidus; assay: Resistance index, ratio of LD50 for ALS-inhibiting herbicide-resistant two-leaf stage Bromus diandrus var. rigidus biotype R3 to ALS-inhibiting herbicide-susceptible two-leaf stage Bromus diandrus var. rigidus; format: functional; in short: as §1
[12] = test system: Bromus diandrus var. rigidus; assay: Herbicidal activity against ALS-inhibiting herbicide-resistant two-leaf stage Bromus diandrus var. rigidus biotype R5 seedlings exposed to compound spraying measured 28 days after compound spraying; format: functional; in short: as §1
[13] = test system: Bromus diandrus var. rigidus; assay: Resistance index, ratio of LD50 for ALS-inhibiting herbicide-resistant two-leaf stage Bromus diandrus var. rigidus biotype R2 to ALS-inhibiting herbicide-susceptible two-leaf stage Bromus diandrus var. rigidus; format: functional; in short: as §1
[14] = test system: Bromus diandrus var. rigidus; assay: Herbicidal activity against ALS-inhibiting herbicide-susceptible two-leaf stage Bromus diandrus var. rigidus seedlings exposed to compound spraying in absence of 1000 g/ha cytochrome P450 inhibitor malathion measured […] after compound spraying; format: functional
In short: (§2)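 Seeds were germinated on 1% water agar for 7–10 days at ambient conditions, then sprayed at the 2–3-leaf stage. Malathion at 1000 g ha−1 was sprayed 30 min before the herbicide, or omitted. Herbicide doses were 18.75–600 g ha−1. Survival and dried above-ground biomass were assessed 21 days after treatment, with two replicates. LD50 came from non-linear regression, and R/S is the ratio of resistant to susceptible LD50.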

[15] = test system: Bromus diandrus var. rigidus; assay: (§3) Resistance index, ratio of LD50 for ALS-inhibiting herbicide-resistant two-leaf stage Bromus diandrus var. rigidus biotype R5 in presence of 1000 g/ha cytochrome P450 inhibitor malathion to LD50 for ALS-inhibiting herbicide-susceptible two-leaf stage Bromus diandrus var. rigidus in presence of 1000 g/ha cytochrome P450 inhibitor malathion; format: functional; in short: as §2
[16] = test system: Bromus diandrus var. rigidus; assay: Herbicidal activity against ALS-inhibiting herbicide-susceptible two-leaf stage Bromus diandrus var. rigidus seedlings exposed to compound spraying in presence of 1000 g/ha cytochrome P450 inhibitor malathion measured […]; format: functional; in short: as §2
[17] = test system: Bromus diandrus var. rigidus; assay: as §3, with “R3” for “R5”, “absence” for “presence”; format: functional; in short: as §2
[18] = test system: Bromus diandrus var. rigidus; assay: Herbicidal activity against ALS-inhibiting herbicide-resistant two-leaf stage Bromus diandrus var. rigidus biotype R5 seedlings exposed to compound spraying in absence of 1000 g/ha cytochrome P450 inhibitor malathion measured […]; format: functional; in short: as §2
[19] = test system: Bromus diandrus var. rigidus; assay: Herbicidal activity against ALS-inhibiting herbicide-resistant two-leaf stage Bromus diandrus var. rigidus biotype R3 seedlings assessed as reduction in above-ground biomass exposed to compound spraying in presence of 1000 g/ha cytochrome P450 inhibitor malathion measured […]; format: functional, organism-based; in short: as §2
[20] = test system: Bromus diandrus var. rigidus; assay: Herbicidal activity against ALS-inhibiting herbicide-resistant two-leaf stage Bromus diandrus var. rigidus biotype R6 seedlings exposed to compound spraying in presence of 1000 g/ha cytochrome P450 inhibitor malathion measured […]; format: functional; in short: as §2
[21] = test system: Bromus diandrus var. rigidus; assay: Herbicidal activity against ALS-inhibiting herbicide-resistant two-leaf stage Bromus diandrus var. rigidus biotype R2 seedlings exposed to compound spraying in presence of 1000 g/ha cytochrome P450 inhibitor malathion measured […]; format: functional; in short: as §2
[22] = test system: Bromus diandrus var. rigidus; assay: Herbicidal activity against ALS-inhibiting herbicide-resistant two-leaf stage Bromus diandrus var. rigidus biotype R5 seedlings exposed to compound spraying in presence of 1000 g/ha cytochrome P450 inhibitor malathion measured […]; format: functional; in short: as §2
[23] = test system: Bromus diandrus var. rigidus; assay: Herbicidal activity against ALS-inhibiting herbicide-resistant two-leaf stage Bromus diandrus var. rigidus biotype R4 seedlings exposed to compound spraying in presence of 1000 g/ha cytochrome P450 inhibitor malathion measured […] after compound spraying; format: functional; in short: as §2
[24] = test system: Bromus diandrus var. rigidus; assay: as §3, with “R6” for “R5”; format: functional; in short: as §2
[25] = test system: Bromus diandrus var. rigidus; assay: Herbicidal activity against ALS-inhibiting herbicide-resistant two-leaf stage Bromus diandrus var. rigidus biotype R1 seedlings assessed as reduction in above-ground biomass exposed to compound spraying in presence of 1000 g/ha cytochrome P450 inhibitor malathion measured […]; format: functional, organism-based; in short: as §2
[26] = test system: Bromus diandrus var. rigidus; assay: as §3, with “R4” for “R5”, “absence” for “presence”; format: functional; in short: as §2
[27] = test system: Bromus diandrus var. rigidus; assay: as §3, with “R2” for “R5”, “absence” for “presence”; format: functional; in short: as §2
[28] = test system: Bromus diandrus var. rigidus; assay: Herbicidal activity against ALS-inhibiting herbicide-resistant two-leaf stage Bromus diandrus var. rigidus biotype R5 seedlings assessed as reduction in above-ground biomass exposed to compound spraying in presence of 1000 g/ha cytochrome P450 inhibitor malathion measured […]; format: functional, organism-based; in short: as §2
[29] = test system: Bromus diandrus var. rigidus; assay: as §3, with “R1” for “R5”; format: functional; in short: as §2
[30] = test system: Bromus diandrus var. rigidus; assay: Herbicidal activity against ALS-inhibiting herbicide-resistant two-leaf stage Bromus diandrus var. rigidus biotype R6 seedlings exposed to compound spraying in absence of 1000 g/ha cytochrome P450 inhibitor malathion measured […]; format: functional; in short: as §2
[31] = test system: Bromus diandrus var. rigidus; assay: Herbicidal activity against ALS-inhibiting herbicide-resistant two-leaf stage Bromus diandrus var. rigidus biotype R4 seedlings assessed as reduction in above-ground biomass exposed to compound spraying in presence of 1000 g/ha cytochrome P450 inhibitor malathion measured […]; format: functional, organism-based; in short: as §2
[32] = test system: Bromus diandrus var. rigidus; assay: Herbicidal activity against ALS-inhibiting herbicide-resistant two-leaf stage Bromus diandrus var. rigidus biotype R6 seedlings assessed as reduction in above-ground biomass exposed to compound spraying in presence of 1000 g/ha cytochrome P450 inhibitor malathion measured […]; format: functional, organism-based; in short: as §2
[33] = test system: Bromus diandrus var. rigidus; assay: as §3, with “R2” for “R5”; format: functional; in short: as §2
[34] = test system: Bromus diandrus var. rigidus; assay: as §3, with “R4” for “R5”; format: functional; in short: as §2
[35] = test system: Bromus diandrus var. rigidus; assay: as §3, with “R3” for “R5”; format: functional; in short: as §2
[36] = test system: Bromus diandrus var. rigidus; assay: as §3, with “R1” for “R5”, “absence” for “presence”; format: functional; in short: as §2
[37] = test system: Bromus diandrus var. rigidus; assay: as §3, with “R6” for “R5”, “absence” for “presence”; format: functional; in short: as §2
[38] = test system: Bromus diandrus var. rigidus; assay: Herbicidal activity against ALS-inhibiting herbicide-resistant two-leaf stage Bromus diandrus var. rigidus biotype R3 seedlings exposed to compound spraying in presence of 1000 g/ha cytochrome P450 inhibitor malathion measured […]; format: functional; in short: as §2
[39] = test system: Bromus diandrus var. rigidus; assay: Herbicidal activity against ALS-inhibiting herbicide-resistant two-leaf stage Bromus diandrus var. rigidus biotype R3 seedlings exposed to compound spraying in absence of 1000 g/ha cytochrome P450 inhibitor malathion measured […]; format: functional; in short: as §2
[40] = test system: Bromus diandrus var. rigidus; assay: Herbicidal activity against ALS-inhibiting herbicide-resistant two-leaf stage Bromus diandrus var. rigidus biotype R4 seedlings exposed to compound spraying in absence of 1000 g/ha cytochrome P450 inhibitor malathion measured […]; format: functional; in short: as §2
[41] = test system: Bromus diandrus var. rigidus; assay: Herbicidal activity against ALS-inhibiting herbicide-resistant two-leaf stage Bromus diandrus var. rigidus biotype R1 seedlings exposed to compound spraying in presence of 1000 g/ha cytochrome P450 inhibitor malathion measured […]; format: functional; in short: as §2
[42] = test system: Bromus diandrus var. rigidus; assay: as §3, with “absence” for “presence”; format: functional; in short: as §2
[43] = test system: Bromus diandrus var. rigidus; assay: Herbicidal activity against ALS-inhibiting herbicide-resistant two-leaf stage Bromus diandrus var. rigidus biotype R2 seedlings assessed as reduction in above-ground biomass exposed to compound spraying in presence of 1000 g/ha cytochrome P450 inhibitor malathion measured […]; format: functional, organism-based; in short: as §2
[44] = test system: Bromus diandrus var. rigidus; assay: Herbicidal activity against ALS-inhibiting herbicide-resistant two-leaf stage Bromus diandrus var. rigidus biotype R2 seedlings exposed to compound spraying in absence of 1000 g/ha cytochrome P450 inhibitor malathion measured […] after compound spraying; format: functional; in short: as §2
[45] = test system: Bromus diandrus var. rigidus; assay: Herbicidal activity against ALS-inhibiting herbicide-resistant two-leaf stage Bromus diandrus var. rigidus biotype R1 seedlings exposed to compound spraying in absence of 1000 g/ha cytochrome P450 inhibitor malathion measured […]; format: functional; in short: as §2

For `Cc1cc(C)nc(NC(=O)NS(=O)(=O)c2ccccc2C(=O)O)n1` [SULFOMETURON], the Ratio [1] was 3, the LD50 [2] was 30 g/ha and the Ratio [3] was 3.8. It also gave a Ratio [4] of 3, an LD50 [5] of 41 g/ha and an LD50 [6] of 30 g/ha. The Ratio [7] was 4.1, the LD50 [8] was 33 g/ha and the LD50 [9] was 31 g/ha. It also gave an LD50 [10] of 10 g/ha, a Ratio [11] of 3.1 and an LD50 [12] of 38 g/ha. The Ratio [13] was 3.3.

`CCS(=O)(=O)c1nc2ccccn2c1S(=O)(=O)NC(=O)Nc1nc(OC)cc(OC)n1` [SULFOSULFURON] was tested, and the LD50 [14] was 21 g/ha, the Ratio [15] was 2 and the LD50 [16] was 6 g/ha. The Ratio [17] was 8.2, the LD50 [18] was 140 g/ha and the Activity [19] was “Active”. It also gave an LD50 [20] of 11 g/ha, an LD50 [21] of 10 g/ha and an LD50 [22] of 12 g/ha. The LD50 [23] was 13 g/ha, the Ratio [24] was 1.8 and the Activity [25] was “Active”. The Ratio [26] was 11.3, the Ratio [27] was 7.9 and the Activity [28] was “Active”. The Ratio [29] was 2.6, the LD50 [30] was 127 g/ha and the Activity [31] was “Active”. The Activity [32] was “Active”, the Ratio [33] was 1.6 and the Ratio [34] was 2.1. It also gave a Ratio [35] of 2.6, a Ratio [36] of 8.7 and a Ratio [37] of 6. For the same compound, the LD50 [38] was 16 g/ha, the LD50 [39] was 173 g/ha and the LD50 [40] was 239 g/ha. The LD50 [41] was 16 g/ha, the Ratio [42] was 6.6 and the Activity [43] was “Active”. It also gave an LD50 [44] of 166 g/ha and an LD50 [45] of 183 g/ha.
